Entries after “also recorded” stand apart in the source; their conditions may differ. Where two headings read alike, the source gives them in different places.
How the values were obtained:
[1] = tested on: Anabaena variabilis ATCC 29413; experiment: Bioactivity assay: growth of A. variabilis in presence of compound; type: cell-based; conditions: for growth inhibition / bioactivity towards A. variabilis: 4 days of cultivation; for cell density (chlorophyll a content) compared to control: 250 μM, four-day cultivation; for concentration at which an effect on growth was visible: after 4 days of cultivation, tested 5-250 µM
How it was run: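 A. variabilis cultured in suspension with test compound at 250 μM for four days. Chlorophyll a content was then measured as the indicator of cell density and compared with untreated control cultures. Cultures were also inspected visually for growth.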

[2] = tested on: A. variabilis; experiment: Uptake assay: decrease of compound in supernatant of A. variabilis cultures; type: cell-based, Anabaena variabilis; conditions: 250 μM applied; for change of compound amount in supernatant: over 48 h
[3] = tested on: DAHP accumulation in A. variabilis cells; experiment: DAHP accumulation in treated A. variabilis cells; type: cell-based, Anabaena variabilis; conditions: 250 μM, after 5 h of cultivation
How it was run: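 Anabaena variabilis cells were cultivated for 5 h with 250 μM test compound, alongside untreated control cells. Treated cells were then examined for intracellular DAHP accumulation as an in vivo sign of DHQS inhibition in the shikimate pathway.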

[4] = tested on: A. thaliana seedlings; experiment: Seedling growth of A. thaliana; type: in vivo, Arabidopsis thaliana; conditions: 7 days after germination, compared to control
How it was run: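 A. thaliana seedlings were grown with or without test compound and scored 7 days after germination for seedling morphology and root length (n≥18 seedlings). Each treatment was compared with the control by unpaired t-test.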

[5] = target: T1, dehydroquinate synthase of Arabidopsis thaliana (AtDHQS) (Arabidopsis thaliana, UniProt Q8VYV7); experiment: DHQS activity assay; type: biochemical
T1 sequence (Q8VYV7 59-442): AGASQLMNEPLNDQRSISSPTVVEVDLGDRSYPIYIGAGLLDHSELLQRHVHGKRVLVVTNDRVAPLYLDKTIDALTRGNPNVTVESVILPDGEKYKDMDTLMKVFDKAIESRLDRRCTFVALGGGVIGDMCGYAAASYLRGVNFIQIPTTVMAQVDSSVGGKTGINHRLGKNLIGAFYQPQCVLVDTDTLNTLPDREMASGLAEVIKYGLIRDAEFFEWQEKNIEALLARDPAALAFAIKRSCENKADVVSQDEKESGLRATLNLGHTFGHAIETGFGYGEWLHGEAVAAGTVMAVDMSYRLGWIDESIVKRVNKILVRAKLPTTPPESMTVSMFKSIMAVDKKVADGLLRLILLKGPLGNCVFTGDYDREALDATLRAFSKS

[6] = Quantification of compound in plant material via GC-MS; type: in vivo, Arabidopsis thaliana
[7] = target: T2, DHQS from A. variabilis (AvDHQS) (Trichormus variabilis, UniProt Q3M4V2); experiment: DHQS activity assay with A. variabilis enzyme; type: biochemical, Anabaena variabilis
T2 sequence (Q3M4V2 1-363): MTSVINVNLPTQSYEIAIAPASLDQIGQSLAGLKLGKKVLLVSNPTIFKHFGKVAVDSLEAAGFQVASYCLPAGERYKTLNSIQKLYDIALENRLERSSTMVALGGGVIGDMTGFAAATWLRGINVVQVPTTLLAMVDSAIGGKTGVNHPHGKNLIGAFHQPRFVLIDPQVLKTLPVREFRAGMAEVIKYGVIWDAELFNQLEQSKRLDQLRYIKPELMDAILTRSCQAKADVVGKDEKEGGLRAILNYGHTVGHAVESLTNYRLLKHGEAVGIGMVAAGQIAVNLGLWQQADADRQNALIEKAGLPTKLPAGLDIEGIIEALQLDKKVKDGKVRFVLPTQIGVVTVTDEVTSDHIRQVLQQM

[8] = tested on: fish; conditions: fish ref 2, 4; cited from earlier work

Row | Compound | growth inhibition / bioactivity towards A. variabilis [1] | change of compound amount in supernatant [2] | DAHP accumulation [3] | effect on seedling growth / root length [4] | cell density (chlorophyll a content) compared to control [1] | concentration at which an effect on growth was visible [1] [µM] | also measured
1 | C[C@@H](O)[C@H](F)[C@@H](O)[C@H](O)C(=O)CO [5,7dd5FIh (3)] | nor in growth inhibition | depletion | only very small amounts; also recorded: neither result in DAHP accumulation | no statistical significant differences | – | – | –
2 | O=C(CO)[C@@H](O)[C@H](O)[C@H](O)[C@H](O)CF [7d7FSh (2)] | inhibited growth | best among all tested compounds | significantly higher amounts; also recorded: significantly elevated compared to 7dSh (1) | significantly affected the growth and morphology; also recorded: inhibited growth | significantly reduced | 100 | IC50 [5]: 200 µM; initially applied compound retrieved in the supernatant ([2]; after 24 h): none; medium concentration leading to saturation of intracellular accumulation ([6]; 7 d old seedlings): 130 µM; accumulation / import into Arabidopsis seedlings ([6]; seedlings germinated on media with 7d7FSh (130 or 260 µM)): comparable range to 7dSh (1)
3 | C[C@@H]1O[C@](O)(CO)[C@@H](O)[C@H](O)[C@H]1O [7dGh (5)] | nor inhibitory impact on cell growth | slight decrease; also recorded: small decrease | only very small amounts; also recorded: neither DAHP accumulation | no statistical significant differences | – | – | relative activity in relation to 7dSh (1) (ratio of IC50 values) ([5]; IC50 7dSh : IC50 derivative, same enzyme series): ≈ 0.3
4 | C[C@@H](O)[C@@H](O)[C@@H](O)[C@H](O)C(=O)CO [7dSh (1), 7‐deoxy‐sedoheptulose] | – | – | significantly higher amounts | significantly affected the growth and morphology | significantly reduced | 5 | IC50 ([5]; IC50, AtDHQS, series [b] enzyme preparation): 85.5 µM; IC50 ([5]; IC50-value against isolated AtDHQS enzyme, range over both enzyme preparations): 85.5 to 144 µM; IC50 ([5]; IC50 of AtDHQS, approximate, as printed in discussion): ~100 µM; IC50 [7]: 23.3 µM; amount of initially applied substance detected in the supernatant ([2]; after 48 h, ESI-MS): about 50%; cytotoxic effects [8]: little
5 | O=C(CO)[C@@H](O)[C@H](O)[C@H](O)[C@H](O)CO [Sedoheptulose, reference compound] | – | – | – | – | – | – | inhibitory effect on AtDHQS [5]: no inhibitory effect; IC50 ([5]; AtDHQS, series [a] enzyme preparation, 2.5 µM substrate, 2 nM enzyme, 29 °C): > 1000 µM
